From PubChem BioAssay
In the library only some 2.9% were active in any assay of this set; here they are far more common.
T cruzi inh: T. cruzi replication inhibition. T. cruzi beta-gal in NIH3T3, luminescence, 90 h. inhibition, % (no concentration beside the values). 1.4% of 300,000 active;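 active means mean inhibition across valid replicates above about 55%, limit read from the data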;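 further: signal also drops with host cell toxicity which is not excluded here; 0% = plate median of DMSO wells and 100% = zero luminescence signal; higher percent means less beta-gal luminescence so fewer parasites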
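assay system = mouse NIH/3T3 fibroblasts infected with β-gal-expressing T. cruzi Tulahuen C4 | input = 5,000 NIH/3T3 host cells per well | buffer or medium = DMEM plus 2% FBS | timing = 3 h host attachment, then at least 90 h co-culture | measured by = GalScreen luminescence, 60 min | evaluation = luminescence reflecting intracellular parasite burden, expressed as percent inhibition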
Rev-erbA mod: Rev-erb alpha (human) modulation; P20393; Rev-erbα–FITC-DNA binding, fluorescence polarization, 90 min; activity, % at 10 µM; 0.79% of 370,000 active; AID 1259318;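 active means activity above about 14%, limit read from the data; passing the limit was not always enough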;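 further: 0% = DMSO wells with 35 nM protein and 100% = DMSO wells with 750 nM protein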
Target sequence (P20393 whole entry, looked up): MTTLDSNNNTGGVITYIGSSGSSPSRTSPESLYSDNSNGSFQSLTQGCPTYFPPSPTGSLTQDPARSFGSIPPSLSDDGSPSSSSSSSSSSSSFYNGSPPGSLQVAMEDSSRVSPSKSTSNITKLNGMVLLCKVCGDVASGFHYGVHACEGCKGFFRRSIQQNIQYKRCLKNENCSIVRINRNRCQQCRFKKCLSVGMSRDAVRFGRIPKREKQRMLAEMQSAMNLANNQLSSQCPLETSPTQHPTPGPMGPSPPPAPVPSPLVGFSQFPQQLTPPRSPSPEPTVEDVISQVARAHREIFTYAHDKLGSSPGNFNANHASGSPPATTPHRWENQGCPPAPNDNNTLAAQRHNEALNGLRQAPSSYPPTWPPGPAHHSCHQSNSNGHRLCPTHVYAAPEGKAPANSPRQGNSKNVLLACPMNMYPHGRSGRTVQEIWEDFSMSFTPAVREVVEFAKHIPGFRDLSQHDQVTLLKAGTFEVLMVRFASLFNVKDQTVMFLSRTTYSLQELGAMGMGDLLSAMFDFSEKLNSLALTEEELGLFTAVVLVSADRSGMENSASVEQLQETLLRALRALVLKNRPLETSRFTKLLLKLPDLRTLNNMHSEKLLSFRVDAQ
TAG inh: reduces triacylglycerol accumulation in H9c2 cells; Nile Red lipid (TAG) fluorescence; cells loaded with 200 µM oleic acid; inhibition, % at 12.5 µM; 0.66% of 230,000 active; AID 651582;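 active means pattern-corrected inhibition of lipid staining of at least 50% with the nuclear-stain viability signal not falling by more than 50%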;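 further: 0% = DMSO wells and 100% = triacsin C control wells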
MIN6 prolif: induces beta-cell replication in MIN6 cells. MIN6 cells proliferation, ATPlite luminescence, 48 h; cells starved in 0.2% serum; 100% = growth in 10% serum. proliferation, % at 10 µM. 0.29% of 330,000 active;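 active means compounds whose signal lies at least 3.5 SD above the mean of all wells on their plate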;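 further: 0% = DMSO-treated cells in low-serum medium and 100% = 10% serum control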
hiPSC survival: enhancers of human iPSC single-cell survival; 0.044% of 360,000 active; hiPSC single-cell survival, ATPlite luminescence; 100% = ROCK inhibitor wells, 0% = DMSO; survival enhancement, % at 20 µM; in the data active means survival enhancement above about 18%;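 further: cells exposed to compounds for 16 hours before the ATP read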
PG9 binder: PG9 antibody binding by small molecule; TR-FRET gp120-PG9 antibody binding; 0.43% of 360,000 active; inhibition, % at 6.7 µM; in the data active means inhibition above about 8.5%
NR1D1 mod conf: confirmation of modulators of human Rev-erb alpha DNA binding; shares compounds with Rev-erbA mod; Rev-erb alpha FITC-DNA binding, fluorescence polarization, 90 min; activation, % at 25 µM; 61% of 3,000 active;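 active means activation at or above a set limit, or at least 3 SD above the negative control mean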;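 further: 0% = 35 nM protein with DMSO and 100% = 750 nM protein high control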
RORg DNA counter: affects RORgamma DNA binding in a Rev-erb alpha counter-screen. purified RORgamma protein-FITC-DNA binding, fluorescence polarization. IC50, µM. 8% of 910 active. shares compounds with Rev-erbA mod;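 active means Compounds whose fitted half-maximal concentration for disrupting protein-DNA binding is below 10 micromolar; the record names Rev-erb in its text, so the target is in doubt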
* = called active by the depositor; i = inactive; / = no result given.

SMILES	T cruzi inh	Rev-erbA mod	TAG inh	MIN6 prolif	hiPSC survival	PG9 binder	NR1D1 mod conf	others
CCC(=O)c1ccc(OCC(=O)Nc2nc(-c3cccnc3)cs2)cc1	-3	-25	-5	-1	0	8	/
NNc1nc2c(-c3cccc(C(F)(F)F)c3)nnn2c2ccccc12	-2	1	/	-7	2	-1	/
CCOc1ccc2cc(C#N)c(SCC(=O)N3CCC(C)CC3)nc2c1	32	70*	/	-2	8	-1	34*
COc1cc(/C=C2\SC(=O)N(CCNC(=O)c3sc4cc(F)ccc4c3Cl)C2=O)cc(OC)c1OC	-12	72*	10	-3	0	1	32*	RORg DNA counter=i
Cc1ccc(C)c(NC(=O)CN(C)C(=O)c2ccc(-c3cccc(C(F)(F)F)c3)o2)c1	9	22*	-14	-3	0	6	23*
Cc1ccnc(NC(=O)c2cc(-c3ccc(Cl)s3)nc3ccccc23)c1	23	24*	10	-4	0	-4	-6
COc1c(C)cc(C(=O)C2CCCN(Cc3ccc(Oc4ncccn4)cc3)C2)cc1C (stereo unspecified)	33	1	15	-2	0	1	/
OCC1(Cc2ccccc2)CCN(Cc2cnn(-c3ccccc3F)c2)CC1	37	2	21	0	-1	-3	/
CC(CCc1ccccc1)NC(=O)c1ccc(NC(=O)c2ccccc2)cc1 (stereo unspecified)	-38	-1	/	1	1	2	/
CCN1CCC[C@H]1CNC(=O)c1cc(S(N)(=O)=O)ccc1OC	-13	/	/	-4	/	/	/
Cc1cc2n(n1)C(c1c[nH]c3ccccc13)Nc1ccccc1-2 (stereo unspecified)	18	/	11	-6	5	/	/
CC1CCCN(S(=O)(=O)c2ccc(C(=O)Nc3ccccc3-c3nc4ccccc4[nH]3)cc2)C1 (stereo unspecified)	22	39*	/	-2	7	1	2
COCCn1c(=NC(=O)c2nc3ccccc3s2)sc2cc(S(C)(=O)=O)ccc21	4	89*	/	0	0	0	63*	RORg DNA counter=>40
O=C(CNC(=O)c1sc2ccccc2c1Cl)NCc1ccccc1	3	22*	10	0	0	-9	11
O=C(c1ccc(-c2cccc(C(F)(F)F)c2)o1)N1CCN(c2ccccc2O)CC1	17	-4	/	-7	0	-1	/
COC(=O)c1cn(NC(=O)Cc2cccc(OC)c2)c(=O)c2ccccc12	5	-2	/	-1	0	-2	/
